# Measured values taken from ChEMBL document CHEMBL5058577, “EUbOPEN Chemogenomics Library 2 (Multiplex)” (2022).
# Test system: HEK-293T
# Assay: Multiplex assay against HEK293T
# Assay type: toxicity, cell-based
# Conditions: human
# In short: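 Phenotypes for tubulin, mitochondrial mass and membrane permeability are expressed as per cents of healthy-nucleus cells. Cells were stained live at seeding with Hoechst33342, BioTracker Green Microtubule Cytoskeleton Dye, MitoTracker Red and Annexin V Alexa Fluor 680, then imaged after compound addition on a CQ1 microscope at 37°C and 5% CO2. Machine-learning gating in CellPathfinder separated Hoechst high-intensity objects from normal cells, divided normal cells by nuclear state (healthy, pyknosed, fragmented) and divided pyknosed cells into mitotic or apoptotic.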
# [1] = 12 h, 1 µM, compound concentration 1 uM, replicate 1
# [2] = 12 h, 1 µM, compound concentration 1 uM, replicate 2
# [3] = 12 h, 10 µM, compound concentration 10 uM, replicate 1
# [4] = 12 h, 10 µM, compound concentration 10 uM, replicate 2
# [5] = 24 h, 1 µM, compound concentration 1 uM, replicate 1
# [6] = 24 h, 1 µM, compound concentration 1 uM, replicate 2
# [7] = 24 h, 10 µM, compound concentration 10 uM, replicate 1
# [8] = 24 h, 10 µM, compound concentration 10 uM, replicate 2
# [9] = 48 h, 1 µM, compound concentration 1 uM, replicate 1
# [10] = 48 h, 1 µM, compound concentration 1 uM, replicate 2
# [11] = 48 h, 10 µM, compound concentration 10 uM, replicate 1
# [12] = 48 h, 10 µM, compound concentration 10 uM, replicate 2
compound,measurement,setting,value
O=c1ccc2ccc(OCCCCN3CCN(c4cccc5sccc45)CC3)cc2[nH]1 [BREXPIPRAZOLE],Population Apoptotic (%),[1],44%
same,Population Fragmented Nuclei (%),[1],6%
same,Population Healthy Nuclei (%),[1],77%
same,Population Hoechst High Intensity Objects (%),[1],6%
same,Population Membrane Permeable-Phenotype (%),[1],0%
same,Population Mitochondria Different-Phenotype (%),[1],67%
same,Population Mitotic Cells (%),[1],55%
same,Population Normal (%),[1],93%
same,Population Pyknosed Nuclei (%),[1],15%
same,Population Tubulin-Different-Phenotype (%),[1],51%
same,Total Cell Count,[1],392
same,Population Apoptotic (%),[2],42%
same,Population Fragmented Nuclei (%),[2],5%
same,Population Healthy Nuclei (%),[2],80%
same,Population Mitochondria Different-Phenotype (%),[2],69%
same,Population Mitotic Cells (%),[2],57%
same,Population Pyknosed Nuclei (%),[2],14%
same,Population Tubulin-Different-Phenotype (%),[2],47%
same,Total Cell Count,[2],354
same,Population Apoptotic (%),[3],82%
same,Population Fragmented Nuclei (%),[3],17%
same,Population Healthy Nuclei (%),[3],43%
same,Population Hoechst High Intensity Objects (%),[3],66%
same,Population Membrane Permeable-Phenotype (%),[3],0%
same,Population Mitochondria Different-Phenotype (%),[3],97%
same,Population Mitotic Cells (%),[3],17%
same,Population Normal (%),[3],33%
same,Population Pyknosed Nuclei (%),[3],38%
same,Population Tubulin-Different-Phenotype (%),[3],81%
same,Total Cell Count,[3],299
same,Population Apoptotic (%),[4],85%
same,Population Fragmented Nuclei (%),[4],10%
same,Population Healthy Nuclei (%),[4],66%
same,Population Hoechst High Intensity Objects (%),[4],41%
same,Population Mitochondria Different-Phenotype (%),[4],100%
same,Population Mitotic Cells (%),[4],14%
same,Population Normal (%),[4],59%
same,Population Pyknosed Nuclei (%),[4],23%
same,Population Tubulin-Different-Phenotype (%),[4],62%
same,Total Cell Count,[4],200
same,Population Apoptotic (%),[5],41%
same,Population Fragmented Nuclei (%),[5],10%
same,Population Healthy Nuclei (%),[5],73%
same,Population Hoechst High Intensity Objects (%),[5],8%
same,Population Membrane Permeable-Phenotype (%),[5],0%
same,Population Mitochondria Different-Phenotype (%),[5],51%
same,Population Mitotic Cells (%),[5],58%
same,Population Normal (%),[5],91%
same,Population Pyknosed Nuclei (%),[5],16%
same,Population Tubulin-Different-Phenotype (%),[5],36%
same,Total Cell Count,[5],501
same,Population Apoptotic (%),[6],42%
same,Population Fragmented Nuclei (%),[6],4%
same,Population Healthy Nuclei (%),[6],87%
same,Population Hoechst High Intensity Objects (%),[6],2%
same,Population Mitochondria Different-Phenotype (%),[6],52%
same,Population Mitotic Cells (%),[6],57%
same,Population Normal (%),[6],97%
same,Population Pyknosed Nuclei (%),[6],7%
same,Population Tubulin-Different-Phenotype (%),[6],35%
same,Total Cell Count,[6],449
same,Population Apoptotic (%),[7],91%
same,Population Fragmented Nuclei (%),[7],12%
same,Population Healthy Nuclei (%),[7],37%
same,Population Hoechst High Intensity Objects (%),[7],68%
same,Population Membrane Permeable-Phenotype (%),[7],0%
same,Population Mitochondria Different-Phenotype (%),[7],100%
same,Population Mitotic Cells (%),[7],8%
same,Population Normal (%),[7],31%
same,Population Pyknosed Nuclei (%),[7],50%
same,Population Tubulin-Different-Phenotype (%),[7],66%
same,Total Cell Count,[7],284
same,Population Apoptotic (%),[8],89%
same,Population Fragmented Nuclei (%),[8],10%
same,Population Healthy Nuclei (%),[8],59%
same,Population Hoechst High Intensity Objects (%),[8],46%
same,Population Mitochondria Different-Phenotype (%),[8],98%
same,Population Mitotic Cells (%),[8],10%
same,Population Normal (%),[8],53%
same,Population Pyknosed Nuclei (%),[8],30%
same,Population Tubulin-Different-Phenotype (%),[8],57%
same,Total Cell Count,[8],180
same,Population Apoptotic (%),[9],49%
same,Population Fragmented Nuclei (%),[9],9%
same,Population Healthy Nuclei (%),[9],80%
same,Population Hoechst High Intensity Objects (%),[9],5%
same,Population Membrane Permeable-Phenotype (%),[9],0%
same,Population Mitochondria Different-Phenotype (%),[9],47%
same,Population Mitotic Cells (%),[9],50%
same,Population Normal (%),[9],94%
same,Population Pyknosed Nuclei (%),[9],10%
same,Population Tubulin-Different-Phenotype (%),[9],28%
same,Total Cell Count,[9],679
same,Population Apoptotic (%),[10],48%
same,Population Fragmented Nuclei (%),[10],12%
same,Population Healthy Nuclei (%),[10],79%
same,Population Hoechst High Intensity Objects (%),[10],3%
same,Population Membrane Permeable-Phenotype (%),[10],1%
same,Population Mitochondria Different-Phenotype (%),[10],36%
same,Population Mitotic Cells (%),[10],51%
same,Population Normal (%),[10],96%
same,Population Pyknosed Nuclei (%),[10],7%
same,Population Tubulin-Different-Phenotype (%),[10],26%
same,Total Cell Count,[10],644
same,Population Apoptotic (%),[11],93%
same,Population Fragmented Nuclei (%),[11],19%
same,Population Healthy Nuclei (%),[11],30%
same,Population Hoechst High Intensity Objects (%),[11],67%
same,Population Membrane Permeable-Phenotype (%),[11],0%
same,Population Mitochondria Different-Phenotype (%),[11],96%
same,Population Mitotic Cells (%),[11],6%
same,Population Normal (%),[11],32%
same,Population Pyknosed Nuclei (%),[11],50%
same,Population Tubulin-Different-Phenotype (%),[11],51%
same,Total Cell Count,[11],269
same,Population Apoptotic (%),[12],89%
same,Population Fragmented Nuclei (%),[12],14%
same,Population Healthy Nuclei (%),[12],50%
same,Population Hoechst High Intensity Objects (%),[12],52%
same,Population Mitochondria Different-Phenotype (%),[12],97%
same,Population Mitotic Cells (%),[12],10%
same,Population Normal (%),[12],47%
same,Population Pyknosed Nuclei (%),[12],34%
same,Population Tubulin-Different-Phenotype (%),[12],82%
same,Total Cell Count,[12],170
